# Kir21 block: Kir2.1 (mouse) channel inhibition; B-score at 10 µM; HEK293-Kir2.1, FluxOR thallium flux fluorescence; hits give low values; 310,000 tested, 0.85% active; AID 1672;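 active = fluorescence ratio B-score at or below minus 3 SD of library scores, with starting-brightness B-score within 2 SD, cut at about -4.2 in these data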;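 note: channel flux triggered by added potassium and thallium sulfate stimulus; B-score of peak minus minimum fluorescence over baseline after thallium stimulus; more negative B-score means stronger Kir2.1 block with less thallium influx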
# Target sequence (P35561 whole entry, looked up): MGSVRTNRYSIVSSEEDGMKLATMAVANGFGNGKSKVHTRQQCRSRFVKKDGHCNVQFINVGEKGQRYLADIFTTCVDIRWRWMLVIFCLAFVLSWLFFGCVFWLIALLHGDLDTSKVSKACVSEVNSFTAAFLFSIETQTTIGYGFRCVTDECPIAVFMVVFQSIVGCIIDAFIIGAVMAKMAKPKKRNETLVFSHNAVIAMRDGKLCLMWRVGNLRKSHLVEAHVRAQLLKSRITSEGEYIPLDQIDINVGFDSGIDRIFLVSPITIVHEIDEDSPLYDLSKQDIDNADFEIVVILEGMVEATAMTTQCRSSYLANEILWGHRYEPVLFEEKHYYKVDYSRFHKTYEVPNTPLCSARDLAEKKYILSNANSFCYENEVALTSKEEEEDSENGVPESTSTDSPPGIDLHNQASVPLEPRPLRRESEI
# TRPC6 act: activates the mouse TRPC6 cation channel | B-score at 10 µM | AID 2550 | 310,000 tested, 0.13% active | HEK293-TRPC6 membrane potential dye fluorescence; hits give high values | Q61143;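 active = B-score of the integrated fluorescence ratio above library mean plus 3 SD, and starting fluorescence ratio within library mean plus 5 SD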;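 note: higher score means more depolarization so channel activation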
# TRPC4 potent: allosteric potentiators of mouse TRPC4 channel; HEK293 TRPC4beta/mu-opioid, DAMGO EC20, Fluo-4 Ca2+ flux; hits give high values; Q9QUQ5; 310,000 tested, 0.42% active; B-score at 10 µM;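 active = B-score of calcium response area above 5 SD of library B-scores, with initial fluorescence ratio within 5 SD of library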;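 note: B-score of integrated fluorescence ratio over time as area under calcium response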
# TRPC4 block: inhibitors of mouse TRPC4 channel. Q9QUQ5. HEK293 TRPC4beta/mu-opioid, DAMGO-evoked Fluo4 calcium flux; hits give low values. B-score at 10 µM. 300,000 tested, 0.39% active;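 active = B-score over 3 SD under the library average, no early fluorescence shift, positive overall ratio signal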
#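 Assay system: HEK293 cells with stable TRPC4beta plus mu-opioid receptor expression. Dosing: single dose. Measured by: Fluo4 Ca2+ flux fluorescence. Also added: DAMGO in two steps, submaximal then maximal. Read-out: B score from integrated Fluo4 fluorescence ratio.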
# TRPC4 act: TRPC4 (mouse) channel activation | Q9QUQ5 | HEK293 TRPC4beta/mu-opioid, Fluo4 calcium fluorescence; hits give high values | B-score at 10 µM | 310,000 tested, 0.49% active;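 active = B-score above 5 SD of library B-scores, and initial fluorescence ratio not above library mean plus 5 SD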;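 note: positive B-score marks a calcium rise read as TRPC4 activation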
#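 System: HEK293 cells stably co-expressing mouse TRPC4beta and mu-opioid receptor; Schedule: Fluo4 dye loading 45 min at room temperature, 110 s recording; Detection: Fluo4 fluorescence, kinetic; Evaluation: B-scored integrated calcium fluorescence ratio; Controls: buffer (low) and maximal DAMGO (high).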
# TRPC6 inhibitor: inhibitors of mouse TRPC6 channel; Q61143; HEK293-TRPC6, membrane potential dye, ACh-evoked depolarization; hits give low values; B-score at 10 µM; 310,000 tested, 1.1% active;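 active = B-score under library mean minus 3 SD, initial fluorescence not abnormally high, positive integrated signal ratio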;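 note: B-score derived from integrated fluorescence ratio over the kinetic read; more negative B-score means stronger inhibition of depolarization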
# Starred values were filed as active, the others as inactive; i = inactive. Hits are enriched below; roughly 2.9% of the tested compounds scored in any of these assays.
SMILES,Kir21 block,TRPC6 act,TRPC4 potent,TRPC4 block,TRPC4 act,TRPC6 inhibitor
C=CCSc1nnc2n(-c3ccccc3OC)c(=O)c3c4c(sc3n12)CCC4,-1.8,i,i,-6*,i,i
COCCNC(=O)/C(C#N)=C/c1ccc(OC(=O)c2cccs2)c(OC)c1,-6*,i,i,i,i,i
Cc1ccc(Nc2nc(N/N=C/c3c[nH]c4ccccc34)nc(N3CCOCC3)n2)cc1,-0.36,i,i,i,i,i
CCc1ccc(CNc2ccc3c(c2)ncn3CC)cc1,-0.44,i,i,i,i,-5*
COc1ccc(-c2cc(C)no2)cc1S(=O)(=O)NCCCN(C)Cc1ccccc1,-2.3,i,14*,i,i,i
CC1CCCC(NC(=O)c2nn(C)c3c2CS(=O)(=O)c2ccccc2-3)C1C (stereo not given),0.71,i,i,i,i,i
Clc1ccc(Cl)c(OCCCCNCc2ccccc2)c1,-12*,i,i,i,i,i
c1ccc(CCNc2nc(-c3ccccn3)nc3ccccc23)cc1,-2.8,i,i,-6*,i,i
Cc1c(Cl)c(C(=O)Nc2nc3ccccc3n2CCN2CCCCC2)nn1C,-0.05,i,i,i,i,-8.2*
CCCN(CCC)CCCNC(=O)c1cc2c(=O)n(C)c3ccccc3c2n1C,0.02,i,16*,i,59*,i
CCC(CC)C(=O)OCC(=O)Nc1cccc([N+](=O)[O-])c1,0.06,i,i,i,i,i
COc1cc(CNCCO)cc(Cl)c1OCc1ccc(Cl)cc1Cl,-11*,i,i,i,i,i
CCn1c(SCC(=O)c2ccc(Cl)cc2)nnc1-c1cccs1,0.89,i,i,i,i,i
CC(C)C(=O)N1CCN(c2ccccc2NC(=O)c2ccco2)CC1,0.47,i,i,-10*,i,i
O=C1CC(NS(=O)(=O)c2cccs2)CN1c1cccc(F)c1 (stereo not given),0.39,i,i,i,i,i
Cn1nc(-c2ccccc2)c(-c2nc(-c3cccc(Cl)c3)no2)c1Cl,-0.86,i,i,i,i,i
CCc1ccc(/C=C2\C(=N)N3N=C(CC(=O)N4CCCCC4)SC3=NC2=O)cc1,-1.3,i,i,i,i,i
Cc1ccc(Oc2c(C(N)=O)cc([N+](=O)[O-])cc2[N+](=O)[O-])cc1,-5.5*,i,i,i,i,i
c1ccc2[nH]c(CCCCc3nc4ccccc4[nH]3)nc2c1,-1.6,i,i,-6*,i,i
COc1ccc2[nH]cc(/C=C/C(=O)c3ccccc3)c2c1,0.39,i,i,i,i,i
CCCCCCn1c(N2CCN(c3ccccc3)CC2)nc2c1c(=O)n(C)c(=O)n2C,2.5,i,94*,i,i,i
O=Cc1[nH]c2ccccc2c1N(C(=O)CCl)c1ccc([N+](=O)[O-])cc1,-5.5*,i,i,i,45*,i
CCOc1ccc(S(=O)(=O)N2CCN=C2c2ccccc2)cc1,-2.1,i,i,i,i,i
O=C(NC(=S)N1CCN(c2ccc([N+](=O)[O-])cc2Cl)CC1)c1ccco1,1.1,i,12*,i,i,i
COc1ccc(N2CC(C(=O)N[C@@H](CC(C)C)C(=O)NC3CCCCC3)CC2=O)cc1 (stereo not given in full),1.5,i,i,i,i,i
SMILES,Kir21 block,TRPC6 act,TRPC4 potent,TRPC4 block,TRPC4 act,TRPC6 inhibitor
CN(C)CCCNc1ncnc2c1cnn2Cc1ccccc1Cl,-0.86,i,18*,i,i,i
CSCCC(NC(=O)c1ccccc1Cl)C(=O)Nc1cccc(S(=O)(=O)N2CCCC2)c1 (stereo not given),1.6,i,i,i,i,i
c1ccc2c(N3CCCCC3)nc(N3CCOCC3)nc2c1,-1.8,i,i,-9*,i,i
O=C1N=c2ccccc2=C1c1sc(=S)n(NC(=O)c2ccccc2)c1O,-0.91,i,i,i,i,i
COc1ccc(C(CNC(=O)c2oc3ccc(Br)cc3c2C)N2CCCCC2)cc1 (stereo not given),1.3,i,i,i,i,i
CCOC(=O)C(C)c1n[nH]c(=O)c2ccccc12 (stereo not given),1.2,i,13*,i,i,i
C[C@@H]1C(=O)O[C@H]2[C@H](O)[C@@]34[C@H]5C[C@@H](C(C)(C)C)[C@]36[C@@H](OC(=O)[C@@H]6O)O[C@@]4(C(=O)O5)[C@@]12O,1.1,i,i,i,i,i
CCN(c1ccccc1C(=O)O)S(=O)(=O)c1ccc2[nH]c(=O)[nH]c2c1,-0.28,i,i,i,i,i
CCOc1ccc(/C=N/NC(=O)c2nnn(-c3nonc3N)c2-c2cccs2)cc1,0.67,i,i,i,i,i
O=C1CC(=O)Nc2cc(S(=O)(=O)N3CCN(c4ccc([N+](=O)[O-])cc4)CC3)ccc2N1,0.11,i,i,i,i,i
CCN1C(=O)CC(NC2CCN(C(=O)c3ccc(F)cc3)CC2)C1=O (stereo not given),2,i,i,i,i,i
Nc1sc(-c2ccccc2)n[n+]1Cc1cccc2cccnc12,-7*,i,i,i,58*,i
CCCCCc1ccc(OCCCC[n+]2ccc(C)cc2)c(CCCCC)c1,-9.1*,i,i,i,i,i
O=C(CN1CCN(C(=O)c2ccco2)CC1)Nc1ccc(F)cc1F,-0.31,i,i,i,i,i
Cc1ccc2nc3c(c(Nc4ccccc4)c2c1)CCC3,-4.4*,i,i,i,i,i
O=C(c1ccc2c(c1)OCO2)C1CCCN(Cc2cccn2-c2cccnc2)C1 (stereo not given),-2.6,i,i,-6*,i,i
CCCCN1C(=O)/C(=C/C=C2\SCCN2C)SC1=S,-1.2,i,i,i,i,i
C=CCn1c(SCC(=O)N2CCCCC2)nnc1-c1ccncc1,0.05,i,i,i,75*,i
CCN(CC)CCNC(=O)c1ccc(NC(=O)c2cn(-c3ccc(F)cc3)nc2-c2cccc(OC)c2)cc1,-5.5*,i,i,i,i,i

# Screens from PubChem.
